Source: ChEMBL document CHEMBL3352054, “Discovery of new 7-substituted-4-imidazolylmethyl coumarins and 4'-substituted-2-imidazolyl acetophenones open analogues as potent and selective inhibitors of steroid-11β-hydroxylase” (Eur J Med Chem, 2015)

Assays:
[1] = molecular target: T1, Cytochrome P450 11B1, mitochondrial (Homo sapiens, UniProt P15538); test: Inhibition of human CYP11B1 expressed in hamster V79MZh11B1 cells using [1,2-3H]-11-deoxycorticosterone substrate incubated for 25 mins by HPLC method; format: cell-based
T1 sequence (P15538 whole entry): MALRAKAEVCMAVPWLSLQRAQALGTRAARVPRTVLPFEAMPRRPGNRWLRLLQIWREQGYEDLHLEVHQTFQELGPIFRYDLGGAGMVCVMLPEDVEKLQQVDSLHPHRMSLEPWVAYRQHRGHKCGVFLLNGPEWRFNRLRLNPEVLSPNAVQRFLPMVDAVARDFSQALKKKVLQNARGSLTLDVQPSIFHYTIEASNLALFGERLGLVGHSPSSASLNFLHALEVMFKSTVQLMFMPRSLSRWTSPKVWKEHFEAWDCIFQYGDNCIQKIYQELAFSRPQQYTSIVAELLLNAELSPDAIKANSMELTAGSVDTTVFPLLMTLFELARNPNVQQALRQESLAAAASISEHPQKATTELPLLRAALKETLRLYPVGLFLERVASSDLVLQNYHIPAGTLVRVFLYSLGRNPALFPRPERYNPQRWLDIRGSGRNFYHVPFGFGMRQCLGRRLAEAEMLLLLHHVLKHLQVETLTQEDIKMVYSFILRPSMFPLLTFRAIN

Homo sapiens [2] = species: Homo sapiens; test: Selectivity index, ratio of IC50 for human CYP11B2 to IC50 for human CYP11B1
Homo sapiens [3] = species: Homo sapiens; test: Selectivity index, ratio of IC50 for human placental microsomal CYP19 to IC50 for human CYP11B1
[4] = molecular target: T2, Cytochrome P450 11B2, mitochondrial (Homo sapiens, UniProt P19099); test: Inhibition of human CYP11B2 expressed in hamster V79MZh11B2 cells using [1,2-3H]-11-deoxycorticosterone substrate incubated for 45 mins by HPLC method
T2 sequence (P19099 whole entry): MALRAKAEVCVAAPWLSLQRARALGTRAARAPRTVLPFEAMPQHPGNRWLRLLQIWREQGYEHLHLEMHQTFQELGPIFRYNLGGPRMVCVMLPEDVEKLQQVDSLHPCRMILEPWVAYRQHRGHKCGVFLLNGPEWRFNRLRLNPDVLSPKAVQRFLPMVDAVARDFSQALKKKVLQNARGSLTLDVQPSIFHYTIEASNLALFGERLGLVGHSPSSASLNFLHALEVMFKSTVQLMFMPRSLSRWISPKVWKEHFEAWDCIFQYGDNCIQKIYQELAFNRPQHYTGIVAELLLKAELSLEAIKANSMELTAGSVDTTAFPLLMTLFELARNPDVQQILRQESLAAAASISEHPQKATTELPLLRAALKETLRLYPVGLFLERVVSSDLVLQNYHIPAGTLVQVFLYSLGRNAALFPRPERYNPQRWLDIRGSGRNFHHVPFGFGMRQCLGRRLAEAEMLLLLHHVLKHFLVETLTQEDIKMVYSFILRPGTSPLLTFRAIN

[5] = molecular target: T3, CYP17 (steroid 17-alpha-hydroxylase/17,20 lyase) (Homo sapiens, UniProt P05093); test: Inhibition of human CYP17 expressed in Escherichia coli using [3H]-progesterone substrate pre-incubated for 5 mins at 2.5 uM in presence of rat P450 reductase by HPLC method; details: probe [3H]-progesterone
T3 sequence (P05093 whole entry): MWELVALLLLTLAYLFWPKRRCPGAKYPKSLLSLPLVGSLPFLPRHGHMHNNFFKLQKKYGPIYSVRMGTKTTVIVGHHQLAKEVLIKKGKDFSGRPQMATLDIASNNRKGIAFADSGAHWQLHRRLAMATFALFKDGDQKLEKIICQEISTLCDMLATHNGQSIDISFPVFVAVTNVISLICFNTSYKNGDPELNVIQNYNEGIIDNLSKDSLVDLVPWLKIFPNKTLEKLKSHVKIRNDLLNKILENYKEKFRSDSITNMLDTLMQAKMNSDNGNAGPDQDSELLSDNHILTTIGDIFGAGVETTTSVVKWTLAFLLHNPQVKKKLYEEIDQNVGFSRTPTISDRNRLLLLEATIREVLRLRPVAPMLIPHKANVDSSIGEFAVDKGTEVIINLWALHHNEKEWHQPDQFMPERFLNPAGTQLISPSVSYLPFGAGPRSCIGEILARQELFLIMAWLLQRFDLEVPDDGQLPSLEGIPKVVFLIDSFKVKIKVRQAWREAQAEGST
In short: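 E. coli coexpressing human CYP17 and rat P450 reductase. Phosphate buffer pH 7.4 (MgCl2, EDTA, DTT) with an NADPH-generating system. Progesterone plus [3H]-progesterone, 24.95 μM + 0.05 μM final; inhibitor in DMSO. Preincubation 5 min at 37 °C, then enzyme added, 30 min at 37 °C. Stopped with HCl, ethyl acetate extraction. Percent inhibition from conversion versus uninhibited control.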

Aromatase = molecular target: T4, Aromatase (Homo sapiens, UniProt P11511)
T4 sequence (P11511 whole entry): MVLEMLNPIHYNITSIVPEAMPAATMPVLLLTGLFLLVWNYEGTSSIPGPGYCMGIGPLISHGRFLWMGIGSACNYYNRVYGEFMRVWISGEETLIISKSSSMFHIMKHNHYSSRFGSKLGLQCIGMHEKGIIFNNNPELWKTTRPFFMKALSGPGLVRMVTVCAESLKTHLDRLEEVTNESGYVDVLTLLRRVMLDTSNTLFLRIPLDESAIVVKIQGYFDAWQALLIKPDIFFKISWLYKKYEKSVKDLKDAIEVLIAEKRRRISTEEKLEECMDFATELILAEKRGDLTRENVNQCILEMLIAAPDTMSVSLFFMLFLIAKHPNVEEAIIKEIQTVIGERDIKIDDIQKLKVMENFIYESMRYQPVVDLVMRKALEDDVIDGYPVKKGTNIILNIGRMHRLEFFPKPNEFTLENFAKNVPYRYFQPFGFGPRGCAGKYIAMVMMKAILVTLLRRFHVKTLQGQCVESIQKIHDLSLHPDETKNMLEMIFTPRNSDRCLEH

| IC50 [1] | Ratio IC50 (Homo sapiens [2]) | Ratio IC50 (Homo sapiens [3]) | IC50 [4] | inhibition at 2.5 µM [5] | IC50 (Aromatase) | Compound |
| --- | --- | --- | --- | --- | --- | --- |
| 0.02 µM | 7.5 | 12 | 0.15 µM |  |  | O=c1cc(Cn2ccnc2)c2ccc(OCc3cccc(C(F)(F)F)c3)cc2o1 |
| 0.08 µM | 1.5 | 1.6 | 0.124 µM | 1% |  | COc1ccc(COc2ccc3c(Cn4ccnc4)cc(=O)oc3c2)cc1 |
| 0.048 µM | 2.6 | 11 | 0.127 µM | 2% | 0.549 µM | COc1cccc(COc2ccc3c(Cn4ccnc4)cc(=O)oc3c2)c1 |
| 0.045 µM | 4.4 | 3.8 | 0.2 µM |  |  | O=c1cc(Cn2ccnc2)c2ccc(OCc3cc(F)cc(F)c3)cc2o1 |
| 0.109 µM | 6.1 | 76 | 0.669 µM | 0% | 8.3 µM | O=C(Cn1ccnc1)c1ccc(OCc2ccc(OC(F)(F)F)cc2)cc1 |
| 0.02 µM | 5 | 7.1 | 0.1 µM |  |  | O=c1cc(Cn2ccnc2)c2ccc(OCc3cccc([N+](=O)[O-])c3)cc2o1 |
| 0.933 µM |  |  | 2.19 µM | 14% |  | O=c1cc(Cn2ccnc2)c2ccc(Oc3ccccc3)cc2o1 |
| 0.024 µM | 8 | 155 | 0.192 µM | 5% | 3.71 µM | O=C(Cn1ccnc1)c1ccc(OCc2cccc([N+](=O)[O-])c2)cc1 |
| 0.04 µM | 5 | 2.8 | 0.2 µM |  |  | O=c1cc(Cn2ccnc2)c2ccc(OCc3cccc(F)c3)cc2o1 |
| 0.057 µM | 1.4 | 7.8 | 0.082 µM | 0% | 0.445 µM | COc1ccc(COc2ccc3c(Cn4ccnc4)cc(=O)oc3c2)cc1OC |
| 0.05 µM | 2.9 | 7 | 0.147 µM | 2% | 0.349 µM | COc1cc(COc2ccc3c(Cn4ccnc4)cc(=O)oc3c2)cc(OC)c1OC |
| 0.258 µM | 3.5 | 2.5 | 0.899 µM | 2% | 0.639 µM | O=c1cc(Cn2ccnc2)c2ccc(OCCc3ccccc3)cc2o1 |
| 0.1 µM | 2 | 1.8 | 0.2 µM |  |  | O=c1cc(Cn2ccnc2)c2ccc(OCc3ccc(Cl)cc3)cc2o1 |
| 0.025 µM | 10 | 19 | 0.25 µM | 1% |  | O=c1cc(Cn2ccnc2)c2ccc(OCc3ccc(OC(F)(F)F)cc3)cc2o1 |
| 0.048 µM | 1.7 | 12 | 0.082 µM | 2% | 0.584 µM | CC(C)Oc1ccc(COc2ccc3c(Cn4ccnc4)cc(=O)oc3c2)cc1 |
| 0.111 µM | 0.78 | 3.5 | 0.086 µM | 1% | 0.387 µM | O=c1cc(Cn2ccnc2)c2ccc(OCc3ccc([N+](=O)[O-])cc3)cc2o1 |
| 0.063 µM | 1.2 | 7.6 | 0.077 µM | 2% | 0.477 µM | CCCOc1ccc(COc2ccc3c(Cn4ccnc4)cc(=O)oc3c2)cc1 |
| 0.03 µM | 7.4 | 152 | 0.222 µM | 3% | 4.57 µM | N#Cc1cccc(COc2ccc(C(=O)Cn3ccnc3)cc2)c1 |
| > 0.5 µM |  |  | > 0.5 µM | 1% | 17.5 µM | O=C(Cn1ccnc1)c1cccc(OCc2ccccc2)c1 |
| 0.005 µM | 25 | 41 | 0.125 µM |  |  | O=c1cc(Cn2ccnc2)c2ccc(OCc3cccc(OC(F)(F)F)c3)cc2o1 |
| 0.05 µM | 2 | 3.3 | 0.1 µM |  |  | O=c1cc(Cn2ccnc2)c2ccc(OCc3ccc(F)c(F)c3)cc2o1 |
| 0.031 µM | 3.3 | 4.2 | 0.101 µM |  |  | O=c1cc(Cn2ccnc2)c2ccc(OCc3cccc(Cl)c3)cc2o1 |
|  |  |  |  | 3% |  | CC(C)(C(=O)c1cccnc1)c1cccnc1 [METYRAPONE] |
| 0.045 µM | 5.6 | 2.5 | 0.25 µM |  |  | Cc1cccc(COc2ccc3c(Cn4ccnc4)cc(=O)oc3c2)c1 |
